In ChEMBL document CHEMBL1123420, “Synthesis and toxicity toward nigrostriatal dopamine neurons of 1-methyl-4-phenyl-1,2,3,6-tetrahydropyridine (MPTP) analogues” (1986) one finds Content data, which are given here for 7 compounds.

Common to all, as to format: functional
For test [1], the system named is Mus musculus. The test can be described thus: DOPAC content in mice striata was evaluated after 1 day of administration of compound. The gist of the method:
(§1)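 Male Swiss mice (25–40 g) dosed ip, 0.072 mmol/kg on days 1 and 2, then 0.142 mmol/kg on days 3–12. Drugs were given as 0.14 M solutions in normal saline and stored at 5 °C; saline-injected controls. Mice killed 1 day after the last injection. Striata weighed, homogenized, Sephadex-separated, then DA, DOPAC and HVA measured by HPLC-EC in μg/g tissue as mean ± error.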

The subject of test [2] is Mus musculus. In words: Dopamine content in mice striata was evaluated after 1 day of administration of compound. The gist of the method:
as §1

The subject of test [3] is Mus musculus. The test can be described thus: Dopamine content in mice striata was evaluated after 9 days of administration of compound. In outline: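 Ip regimen in male Swiss mice (25–40 g): 0.072 mmol/kg on days 1–2, then 0.142 mmol/kg on days 3–12, from 0.14 M saline solutions; saline controls; n=5 per group. Animals killed 9 days after the final injection. Striatal DA measured by HPLC-EC after homogenization and Sephadex cleanup, reported in μg/g tissue.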

For test [4], the system named is Mus musculus. The test can be described thus: HVA content in mice striata was evaluated after 1 day of administration of compound. In outline:
as §1

Molecules are shown by their SMILES.

Turning to `CC1=C(c2ccccc2)CC(C)N(C)C1.O=C(O)/C=C/C(=O)O` (stereo not drawn), the Content was 1.18 ug (g of tissue)-1 with Mus musculus [1], 15.22 ug (g of tissue)-1 in the test on Mus musculus [2], 14.49 ug (g of tissue)-1 in the test on Mus musculus [3] and 1.27 ug (g of tissue)-1 with Mus musculus [4].

`CN1CC=C(c2ccccc2)CC1.Cl`: the Content with Mus musculus [1] is recorded as 0.31 ug (g of tissue)-1; in the test on Mus musculus [2] it was 3.16 ug (g of tissue)-1; in the test with Mus musculus [3], 4.34 ug (g of tissue)-1; in the test on Mus musculus [4] it was 0.61 ug (g of tissue)-1.

Regarding `CC1=C(c2ccccc2)CCN(C)C1.Cl`, the Content in the test with Mus musculus [1] is 1.22 ug (g of tissue)-1; in the test on Mus musculus [2], 13.68 ug (g of tissue)-1; in the test on Mus musculus [3] it was 13.85 ug (g of tissue)-1; in the test on Mus musculus [4], 1.26 ug (g of tissue)-1.

As for `CN1CC=C(c2ccccc2)C(C)(C)C1.Cl`, the Content is recorded as 1.31 ug (g of tissue)-1 in the test on Mus musculus [1], 17.28 ug (g of tissue)-1 in the test on Mus musculus [2], 17.28 ug (g of tissue)-1 in the test with Mus musculus [3] and 1.39 ug (g of tissue)-1 in the test with Mus musculus [4].

In the case of `CC1CN(C)C(C)C=C1c1ccccc1.Cl` (stereo not drawn), the Content was 1.36 ug (g of tissue)-1 with Mus musculus [1], 14.42 ug (g of tissue)-1 with Mus musculus [2], 14.65 ug (g of tissue)-1 in the test with Mus musculus [3] and 1.39 ug (g of tissue)-1 with Mus musculus [4].

With `CN(C)C/C=C/c1ccccc1.Cl`, the Content in the test on Mus musculus [1] is recorded as 1.37 ug (g of tissue)-1; with Mus musculus [2], 13.6 ug (g of tissue)-1; in the test with Mus musculus [3], 14.56 ug (g of tissue)-1; in the test on Mus musculus [4], 1.11 ug (g of tissue)-1.

Take `CC1CN(C)CC=C1c1ccccc1.Cl` (stereo not drawn): the Content is listed as 1.11 ug (g of tissue)-1 in the test on Mus musculus [1], 13.21 ug (g of tissue)-1 in the test with Mus musculus [2], 13.35 ug (g of tissue)-1 in the test with Mus musculus [3] and 1.14 ug (g of tissue)-1 in the test on Mus musculus [4].
